Assay outcomes (PubChem BioAssay)
GSK3B inh – human GSK3beta kinase inhibitors, primary screen, biochemical, cell-free homogeneous, HTS. Glycogen synthase kinase-3 beta (Homo sapiens), P49841. GST-GSK3beta kinase, ADP-Glo luminescence, 60 min; active compounds read low. activity score (negative = inhibition), % at 10 µM. 300,000 compounds, 0.038% hits. AID 2097, 2009;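 active means more than half of replicate wells score below -50%, meaning over 50% inhibition versus plate controls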;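 further: 0% = median DMSO wells and -100% = median GW8510 positive control wells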
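test system = GST-tagged human GSK3beta kinase, cell-free | reagent = 25 µM ATP with peptide substrate | dosing = one dose of 10 µM per compound | schedule = 60 min reaction, RT | detection = luminescent ADP-Glo measurement of ADP formed | control set = DMSO neutral wells and GW8510 at 20 µM as positive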
STK33 inh – inhibitors of purified STK33 kinase, primary screen, biochemical, ADP-Glo luminescence, homogeneous, cell-free; MBP phosphorylation; inhibition, % at 10 µM; 320,000 compounds, 0.073% hits; AID 2661, 2010;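 active means inhibition at or above 25%, using the most active replicate where run in duplicate; inactive means inhibition below 25%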
CDK5 inh – inhibitors of human CDK5/p35 kinase, primary screen, biochemical, single concentration | Recombinant CDK5/p35, ADP-Glo luminescence, 60 min | inhibition, % at 10 µM | Cyclin-dependent kinase 5 (Homo sapiens) + Cyclin-dependent kinase 5 activator 1 (Homo … | 330,000 compounds, 0.01% hits | AID 488839, 2010;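 active means highest replicate inhibition of at least 50% and at least 75% of replicates reaching 50%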;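 further: plate controls were DMSO neutral control for no effect and GW8510 at 10 µM for full effect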
Target sequence (Q00535 whole entry, looked up): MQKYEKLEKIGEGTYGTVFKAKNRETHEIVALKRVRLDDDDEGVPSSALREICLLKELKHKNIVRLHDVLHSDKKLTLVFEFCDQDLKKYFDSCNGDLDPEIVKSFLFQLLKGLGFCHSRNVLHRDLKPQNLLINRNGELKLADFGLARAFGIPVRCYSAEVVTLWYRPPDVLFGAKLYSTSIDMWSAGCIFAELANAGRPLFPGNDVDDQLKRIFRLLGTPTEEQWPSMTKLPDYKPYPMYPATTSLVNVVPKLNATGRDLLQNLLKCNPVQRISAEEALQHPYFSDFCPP
Target sequence (Q15078 whole entry, looked up): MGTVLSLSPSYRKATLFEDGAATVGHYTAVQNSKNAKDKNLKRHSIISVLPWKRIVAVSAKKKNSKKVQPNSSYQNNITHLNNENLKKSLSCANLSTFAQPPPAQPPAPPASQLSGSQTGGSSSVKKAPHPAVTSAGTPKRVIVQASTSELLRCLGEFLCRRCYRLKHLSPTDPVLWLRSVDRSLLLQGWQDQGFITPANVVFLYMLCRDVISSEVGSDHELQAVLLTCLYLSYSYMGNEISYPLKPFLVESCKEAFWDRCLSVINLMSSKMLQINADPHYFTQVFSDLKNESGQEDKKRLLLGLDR
DYRK1A inh – rat Dyrk1A kinase inhibitors, primary screen, biochemical, single point, plate reader; inhibition, % at 12.5 µM; AID 504441, 2011; ADP-Glo luminescence, NFATc1 peptide; 310,000 compounds, 0.43% hits; in the data active means inhibition above about 50%;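 further: plate controls were vehicle with enzyme for no effect and no enzyme for full effect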
GSK3A inh – blockers of GSK3A enzyme activity – biochemical, luminescence, cell-free homogeneous, HTS, primary screen; 320,000 compounds, 0.1% hits; GSK-3 alpha kinase, ADP-Glo luminescence, 60 min; inhibition, % at 10 µM;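 active means more than half of replicates show inhibition above 20%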;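 further: GST-tagged GSK-3 alpha with peptide substrate and 25 µM ATP; 0% = DMSO neutral wells and 100% = GW8510 positive control wells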
ADP-Glo artifact – ADP-Glo luciferase interference without Dyrk1A, dose response, artefact control for Dyrk1A inhibitor project, biochemical, luminescence, cherry-pick, set 02; shares compounds with DYRK1A inh; ADP-Glo luciferase artifact assay, no Dyrk1A; AC50, µM (titrated, usually from 12 µM), for inactives: at the highest dose activity change, negative = inhibition; 1,300 tested, under 10 active; AID 588348, 2011;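 active means fitted half-maximal dose AC50 no more than ten times the top valid tested dose, with luminescence dropping as dose rises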
Active calls of the source: *; nt = no result given; ! = not confirmed by another sample. Many of the other results were omitted from the sample, so hits are more common in it than they were.

SMILES	GSK3B inh	STK33 inh	CDK5 inh	DYRK1A inh	GSK3A inh	ADP-Glo artifact
COc1ccc2c3c([nH]c2c1)C(C)NCC3 (centres undefined)	2	0	2	74*	1	9%
CC1CCCN(C(=O)CN2C3CCC2CC(O)(c2ccc(F)cc2)C3)C1 (centres undefined)	-1	0	4	0	-1	nt
NC(=O)c1cn(C2OC(CO)C(O)C2O)c2ncnc(N)c12 (centres undefined)	0	13	42	88*!	72*	7%
OC[C@H]1O[C@@H](n2cnc3cc(Cl)c(Cl)cc32)[C@H](O)[C@@H]1O	nt	5	nt	74*	3	12%
O=C(O)CC1OCC=C2CN3CCC45c6ccccc6NC4C1C2CC35 (centres undefined)	-1	0	-1	3	5	nt
O=C(O)CC1OCC=C2CN3CCC45C6=CC(=O)C(=O)C([N+](=O)[O-])=C6NC4C1C2CC35 (centres undefined)	-1	4	1	56*	7	10%
O=C1Nc2ccccc2/C1=C/c1cnc[nH]1	-23	37*	102*	40	79*	nt
CCCCC(=O)N/N=C/c1c(O)n(CC)c(=S)[nH]c1=O	2	-1	-1	-1	-1	nt
O=c1[nH]c(=O)n(C2CCCCC2)c(O)c1C=NCCCn1ccnc1	2	-1	3	7	67*	nt
COC(=O)C1=C(c2ccc(Cl)c(C(F)(F)F)c2)C[C@@H]2CC[C@H]1N2C(=O)NCCOc1ccc(OC)cc1	nt	-2	0	57*	-2	10%
Cc1ccccc1-n1c(O)c(/C=C2/C(c3ccccc3)=Nc3ccccc32)c(=O)[nH]c1=O	-1	0	-1	2	-7	nt
COc1ccc(N=C(C)c2c(O)n(C)c(=O)n(C)c2=O)c(OC)c1	0	0	1	10	0	nt
O=C1Nc2ccccc2/C1=C/c1nc2ccccc2c(=O)n1-c1ccc(O)cc1	1	0	-2	-1	1	nt
NC(=O)CSc1nnc([C@@H](N)Cc2c[nH]c3ccccc23)o1	-4	0	1	-6	52*	nt
CNC(=O)CSP(=S)(OC)OC	nt	nt	0	0	nt	nt
CN(C(=O)Cc1ccc2c(c1)OCO2)C1CCCN(Cc2ccccc2F)C1 (centres undefined)	-1	-1	-2	nt	-1	nt
COC(=O)C1=C(c2ccc(F)cc2OCc2ccccc2)C[C@@H]2CC[C@H]1N2C(=O)NCc1ccccc1	nt	1	0	52*	-1	6%
Cc1[nH]c2ccccc2c1/C=N/O	2	0	2	34	0	nt
CN(C(=O)CNC(=O)OCc1ccccc1)c1ccc(Br)cc1C(=O)c1ccccc1Cl	-1	-1	1	0	0	nt
CCc1cc2c(s1)NC(=O)CN=C2c1cccs1	0	0	-1	0	76*	nt
